Assay results reported in ChEMBL document CHEMBL1133154, “Inhibition of inducible nitric oxide synthase by acetamidine derivatives of hetero-substituted lysine and homolysine” (Bioorg Med Chem Lett, 2000).

What was measured:
[1] = target: Nitric oxide synthase, inducible (Homo sapiens, UniProt P35228); experiment: Inhibition of human inducible nitric oxide synthase
[2] = target: T1, Nitric oxide synthase 1 (Homo sapiens, UniProt P29475); experiment: Inhibition of human neuronal Nitric Oxide Synthase
[3] = target: T2, Nitric oxide synthase 3 (Homo sapiens, UniProt P29474); experiment: Inhibition of human endothelial Nitric Oxide Synthase
T2 sequence (P29474 whole entry): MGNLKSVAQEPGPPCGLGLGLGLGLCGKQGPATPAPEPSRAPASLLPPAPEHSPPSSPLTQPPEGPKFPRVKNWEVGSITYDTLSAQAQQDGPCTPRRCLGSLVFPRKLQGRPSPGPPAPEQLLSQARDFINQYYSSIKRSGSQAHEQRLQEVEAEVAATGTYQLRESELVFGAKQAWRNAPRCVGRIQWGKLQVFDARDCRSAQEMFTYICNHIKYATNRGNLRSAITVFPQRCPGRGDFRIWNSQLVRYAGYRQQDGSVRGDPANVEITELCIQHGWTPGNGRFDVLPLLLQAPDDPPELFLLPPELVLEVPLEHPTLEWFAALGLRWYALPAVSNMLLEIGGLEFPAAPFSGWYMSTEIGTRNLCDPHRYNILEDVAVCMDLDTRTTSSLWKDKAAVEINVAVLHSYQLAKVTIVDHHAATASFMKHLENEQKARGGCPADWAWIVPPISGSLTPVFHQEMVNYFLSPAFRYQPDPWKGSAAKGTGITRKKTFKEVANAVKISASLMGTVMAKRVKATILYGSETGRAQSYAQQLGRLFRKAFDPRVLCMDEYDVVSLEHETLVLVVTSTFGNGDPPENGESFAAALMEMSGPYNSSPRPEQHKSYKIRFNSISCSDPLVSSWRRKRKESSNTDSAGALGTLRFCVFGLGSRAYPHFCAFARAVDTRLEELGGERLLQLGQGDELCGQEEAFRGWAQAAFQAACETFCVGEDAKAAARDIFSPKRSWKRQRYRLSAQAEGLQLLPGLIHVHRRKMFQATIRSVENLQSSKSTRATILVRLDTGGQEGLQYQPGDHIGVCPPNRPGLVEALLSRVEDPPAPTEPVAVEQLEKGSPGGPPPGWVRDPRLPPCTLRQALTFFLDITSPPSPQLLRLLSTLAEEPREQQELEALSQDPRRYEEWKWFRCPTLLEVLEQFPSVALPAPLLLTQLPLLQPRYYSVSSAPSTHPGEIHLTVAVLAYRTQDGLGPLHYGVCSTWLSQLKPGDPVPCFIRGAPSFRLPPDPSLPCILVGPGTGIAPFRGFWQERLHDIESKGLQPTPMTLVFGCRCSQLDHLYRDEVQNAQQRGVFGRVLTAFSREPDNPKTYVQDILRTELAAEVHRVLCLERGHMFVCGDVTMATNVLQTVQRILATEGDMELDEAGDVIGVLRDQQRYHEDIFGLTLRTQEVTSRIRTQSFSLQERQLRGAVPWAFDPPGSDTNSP

[4] = target: Nitric oxide sythases; iNOS & nNOS (Homo sapiens) (UniProt P29475+P35228); experiment: Ratio of binding to Neuronal nitric oxide synthase and Inducible nitric oxide synthase; assay type: protein assay
[5] = target: T2, Nitric oxide synthase 3; experiment: Concentration required for inhibition of endothelial Nitric Oxide Synthase in human
Method in brief: (§1)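 Recombinant human NOS enzymes (endothelial or neuronal isoform) were tested in an oxyhaemoglobin assay. Readings were taken 15–30 min after inhibitor addition so that time-dependent inhibition could develop, and IC50 values were derived from those readings.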

[6] = target: Nitric oxide synthase (inducible and endothelial) (Homo sapiens) (UniProt P35228+P29474); experiment: Ratio of Endothelial Nitric Oxide Synthase to Inducible nitric oxide synthase; assay type: protein assay
[7] = target: T1, Nitric oxide synthase 1; experiment: Concentration required for inhibition of neuronal Nitric Oxide Synthase in human; method in brief: as §1

Sequence of Nitric oxide synthase, inducible (P35228 whole entry): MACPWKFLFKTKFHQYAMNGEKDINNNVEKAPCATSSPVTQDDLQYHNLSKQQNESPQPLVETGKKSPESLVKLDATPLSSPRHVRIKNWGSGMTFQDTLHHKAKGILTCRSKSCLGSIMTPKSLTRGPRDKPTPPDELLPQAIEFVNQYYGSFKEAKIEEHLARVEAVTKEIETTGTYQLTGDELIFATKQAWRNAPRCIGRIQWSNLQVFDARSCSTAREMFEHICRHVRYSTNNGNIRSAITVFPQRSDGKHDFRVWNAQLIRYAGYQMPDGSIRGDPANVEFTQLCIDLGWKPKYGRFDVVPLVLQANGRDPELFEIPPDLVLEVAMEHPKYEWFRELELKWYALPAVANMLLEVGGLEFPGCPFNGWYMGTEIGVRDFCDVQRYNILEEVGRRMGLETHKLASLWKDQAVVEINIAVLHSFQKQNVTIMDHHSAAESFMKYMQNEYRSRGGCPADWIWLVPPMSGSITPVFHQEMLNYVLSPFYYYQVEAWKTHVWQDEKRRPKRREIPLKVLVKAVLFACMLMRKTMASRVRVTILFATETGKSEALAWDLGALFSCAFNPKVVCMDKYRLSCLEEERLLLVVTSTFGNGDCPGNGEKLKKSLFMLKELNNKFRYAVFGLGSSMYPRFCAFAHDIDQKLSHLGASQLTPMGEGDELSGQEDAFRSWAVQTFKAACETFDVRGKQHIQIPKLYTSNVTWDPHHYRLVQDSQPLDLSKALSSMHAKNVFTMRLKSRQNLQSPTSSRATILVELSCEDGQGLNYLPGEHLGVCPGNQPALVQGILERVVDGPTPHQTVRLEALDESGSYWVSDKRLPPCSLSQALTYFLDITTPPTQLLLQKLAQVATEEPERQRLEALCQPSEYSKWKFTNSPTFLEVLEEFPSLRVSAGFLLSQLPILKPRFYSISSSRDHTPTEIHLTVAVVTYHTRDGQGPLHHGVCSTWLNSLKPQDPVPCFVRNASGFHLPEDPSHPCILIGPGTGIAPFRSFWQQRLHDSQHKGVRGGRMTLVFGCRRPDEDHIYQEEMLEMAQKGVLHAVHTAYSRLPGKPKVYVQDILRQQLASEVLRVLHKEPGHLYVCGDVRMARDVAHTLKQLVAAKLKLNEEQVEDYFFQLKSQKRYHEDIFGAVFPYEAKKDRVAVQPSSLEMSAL
Sequence of Nitric oxide sythases; iNOS & nNOS (Homo sapiens) (P29475 whole entry, looked up): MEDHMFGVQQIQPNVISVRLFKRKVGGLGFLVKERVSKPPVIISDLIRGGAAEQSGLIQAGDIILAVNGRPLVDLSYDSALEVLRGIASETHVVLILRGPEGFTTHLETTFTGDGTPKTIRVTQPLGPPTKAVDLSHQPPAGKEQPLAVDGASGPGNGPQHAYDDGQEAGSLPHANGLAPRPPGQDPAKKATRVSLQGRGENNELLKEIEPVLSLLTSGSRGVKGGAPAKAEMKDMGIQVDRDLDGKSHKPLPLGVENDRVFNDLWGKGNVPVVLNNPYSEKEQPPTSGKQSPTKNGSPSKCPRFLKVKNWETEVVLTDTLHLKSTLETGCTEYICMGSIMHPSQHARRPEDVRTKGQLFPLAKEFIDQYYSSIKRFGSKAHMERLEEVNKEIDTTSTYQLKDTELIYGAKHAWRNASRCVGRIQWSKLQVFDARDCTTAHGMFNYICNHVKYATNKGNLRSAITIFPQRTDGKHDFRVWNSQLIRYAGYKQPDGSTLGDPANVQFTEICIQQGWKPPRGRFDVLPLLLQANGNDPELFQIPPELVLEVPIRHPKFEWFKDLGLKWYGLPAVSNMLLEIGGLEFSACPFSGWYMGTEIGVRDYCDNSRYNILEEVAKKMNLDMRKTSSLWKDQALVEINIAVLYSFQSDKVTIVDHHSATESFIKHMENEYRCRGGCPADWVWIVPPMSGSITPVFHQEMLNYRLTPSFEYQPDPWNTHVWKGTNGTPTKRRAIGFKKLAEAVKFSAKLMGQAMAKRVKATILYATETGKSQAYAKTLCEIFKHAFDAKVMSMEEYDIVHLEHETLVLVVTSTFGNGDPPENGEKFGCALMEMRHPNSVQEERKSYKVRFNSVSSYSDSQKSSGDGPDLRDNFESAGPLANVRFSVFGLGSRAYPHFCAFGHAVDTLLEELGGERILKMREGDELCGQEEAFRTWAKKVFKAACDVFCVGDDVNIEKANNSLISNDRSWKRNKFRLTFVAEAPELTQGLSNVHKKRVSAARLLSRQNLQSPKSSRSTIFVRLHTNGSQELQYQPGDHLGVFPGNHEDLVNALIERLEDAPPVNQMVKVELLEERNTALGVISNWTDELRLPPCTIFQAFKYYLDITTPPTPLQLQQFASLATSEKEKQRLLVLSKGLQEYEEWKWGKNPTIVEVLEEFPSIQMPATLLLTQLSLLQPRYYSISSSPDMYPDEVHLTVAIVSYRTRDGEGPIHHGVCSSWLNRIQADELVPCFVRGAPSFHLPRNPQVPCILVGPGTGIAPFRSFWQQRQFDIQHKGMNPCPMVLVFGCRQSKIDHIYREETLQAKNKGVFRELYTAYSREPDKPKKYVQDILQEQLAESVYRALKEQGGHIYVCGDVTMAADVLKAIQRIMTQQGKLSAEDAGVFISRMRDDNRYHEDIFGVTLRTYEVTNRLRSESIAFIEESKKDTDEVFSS
Sequence of Nitric oxide sythases; iNOS & nNOS (Homo sapiens) (P35228 whole entry, looked up): as the sequence (P35228 whole entry) above
T1 sequence (P29475 whole entry): as the sequence (P29475 whole entry, looked up) above

| Structure (SMILES) | IC50 [1] [µM] | IC50 [2] [µM] | IC50 [3] [µM] | Ratio [4] | IC50 [5] [µM] | Ratio [6] | IC50 [7] [µM] |
| --- | --- | --- | --- | --- | --- | --- | --- |
| CC(=N)NCCCOC[C@H](N)C(=O)O | > 100 | > 100 | > 100 |  |  |  |  |
| CC(=N)NCCSC[C@@H](N)C(=O)O | 0.7 | 13.2 |  | 19 | 40 | 57 |  |
| CC(=N)NCCSCC[C@@H](N)C(=O)O | 5.9 | > 100 | > 100 | > 17 |  | > 17 |  |
| CC(=N)NCCSCC[C@H](N)C(=O)O [GW-274150] | 1.4 | 145 | 466 | 104 |  | 333 |  |
| CC(=N)NCC[S+]([O-])CCC(N)C(=O)O (stereo not given) | > 100 | > 100 | > 100 |  |  |  |  |
| CC(=N)NCCCS(=O)(=O)C[C@H](N)C(=O)O | > 100 | > 100 | > 100 |  |  |  |  |
| CC(=N)NCC[S+]([O-])C[C@@H](N)C(=O)O (stereo not given in full) | 8 | 68 | 155 | 9 |  | 19 |  |
| CC(=N)NCCCC[C@@H](N)C(=O)O | 1.6 | 37 | 78 | 23 |  | 49 |  |
| CC(=N)NCCSC[C@H](N)C(=O)O | 5.4 | 53 | > 100 | 10 |  | > 18 |  |
| CC(=N)NCCS(=O)(=O)C[C@@H](N)C(=O)O | 8 | 630 | > 1000 | 78 |  | > 125 |  |
| CC(=N)NCCOCCC(N)C(=O)O (stereo not given) | 1.4 | 6 | 72 | 5 |  | 51 |  |
| CC(=N)NCCOC[C@H](N)C(=O)O | 1.2 | 11.6 | 13 | 10 |  | 11 |  |
| CC(=N)NCCCSC[C@H](N)C(=O)O | 62 | > 100 | > 100 |  |  |  |  |
| CC(=N)NCCCCCC(N)C(=O)O (stereo not given) | 20 | > 100 | > 100 | > 5 |  | > 5 |  |
| CC(=N)NCCS(=O)(=O)CCC(N)C(=O)O (stereo not given) | > 100 |  | > 100 |  |  |  | > 100 |
